Active and inactive are the calls of the source. The calls are words filed in the database; no cut-off is given here.
The compounds below were run on ACHN (assay: Cytotoxicity against human ACHN cells […] by MTT assay). Details: not given.
Assay type: functional, cell-based

How did the IC50 turn out when `COc1ccc(-c2cc(C(=O)N[C@@H]3c4cc5c(cc4[C@@H](c4cc(OC)c(OC)c(OC)c4)[C@H]4C(=O)OC[C@@H]43)OCO5)n[nH]2)cc1` was run?
Its IC50 is 11.6 µM.

With `COc1cc(-c2cc(C(=O)N[C@@H]3c4cc5c(cc4[C@@H](c4cc(OC)c(OC)c(OC)c4)[C@H]4C(=O)OC[C@@H]43)OCO5)no2)cc(OC)c1OC` as the compound, how does the IC50 read?
Its IC50 is 34.2 µM.

Each compound was assayed on A549 (assay: Induction of apoptosis in human A549 cells assessed as nuclear fragmentation at 3 uM after 24 hrs by Hoechst staining method). Details: not given.
Assay type: functional, cell-based
How it was run: (§1)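 Cells were seeded at 10,000 per coverslip and grown 24 h, then treated 24 h. Vehicle control was 0.001% DMSO; etoposide was the standard. Hoechst at […] with 4% paraformaldehyde was added for 30 min at 37 °C. Random fields were imaged by fluorescence microscopy and apoptotic cells scored manually by cytoplasmic condensation, apoptotic bodies, nuclear fragmentation and relative fluorescence.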

How did the Activity turn out when `COc1cc([C@@H]2c3cc4c(cc3[C@@H](O[C@@H]3O[C@@H]5CO[C@@H](C)O[C@H]5[C@H](O)[C@H]3O)[C@H]3COC(=O)[C@H]23)OCO4)cc(OC)c1O` [ETOPOSIDE] was run?
Its Activity is “Active”.

What follows are compounds tested on A549 (assay: Induction of apoptosis in human A549 cells assessed as increase in fluorescence at 3 uM after 24 hrs by Hoechst staining method relative to control). Details: not given.
Assay type: functional, cell-based
How it was run: as §1

How did the Activity turn out when `COc1cc([C@@H]2c3cc4c(cc3[C@@H](O[C@@H]3O[C@@H]5CO[C@@H](C)O[C@H]5[C@H](O)[C@H]3O)[C@H]3COC(=O)[C@H]23)OCO4)cc(OC)c1O` [ETOPOSIDE] was run?
The Activity was “Active”.

Each compound was assayed on HT-29 (assay: Cytotoxicity against human HT-29 cells after 72 hrs by MTT assay). Details: HT-29, 72 h.
Assay type: functional, cell-based

With `COc1ccc(-c2cc(C(=O)N[C@@H]3c4cc5c(cc4[C@@H](c4cc(OC)c(OC)c(OC)c4)[C@H]4C(=O)OC[C@@H]43)OCO5)n[nH]2)cc1` as the compound, how does the IC50 read?
The IC50 was 8.4 µM.

`COc1cc(-c2cc(C(=O)N[C@@H]3c4cc5c(cc4[C@@H](c4cc(OC)c(OC)c(OC)c4)[C@H]4C(=O)OC[C@@H]43)OCO5)no2)cc(OC)c1OC` was tested. Which IC50 did it give?
Its IC50 is 25.1 µM.

Each compound was assayed on A549 (assay: Induction of cell cycle arrest in human A549 cells assessed as G2/M phase cells at 3 uM by FACS analysis (reference value: 9.89%)). Details: not given.
Assay type: functional

`COc1cc([C@@H]2c3cc4c(cc3[C@@H](O[C@@H]3O[C@@H]5CO[C@@H](C)O[C@H]5[C@H](O)[C@H]3O)[C@H]3COC(=O)[C@H]23)OCO4)cc(OC)c1O` [ETOPOSIDE] was tested. Which Activity did it give?
The Activity was 57.86%.

What follows are compounds tested on A549 (assay: Induction of cell cycle arrest in human A549 cells assessed as G1 phase cells at 1 uM by FACS analysis (reference value: 85.33%)). Details: not given.
Assay type: functional

For `COc1cc([C@@H]2c3cc4c(cc3[C@@H](O[C@@H]3O[C@@H]5CO[C@@H](C)O[C@H]5[C@H](O)[C@H]3O)[C@H]3COC(=O)[C@H]23)OCO4)cc(OC)c1O` [ETOPOSIDE], which Activity is on record?
Its Activity is 62.32%.

Each compound was assayed on A549 (assay: Induction of apoptosis in human A549 cells assessed as apoptotic bodies at 3 uM after 24 hrs by Hoechst staining method). Details: not given.
Assay type: functional, cell-based
How it was run: as §1

How did the Activity turn out when `COc1cc([C@@H]2c3cc4c(cc3[C@@H](O[C@@H]3O[C@@H]5CO[C@@H](C)O[C@H]5[C@H](O)[C@H]3O)[C@H]3COC(=O)[C@H]23)OCO4)cc(OC)c1O` [ETOPOSIDE] was run?
The Activity was “Active”.

Each compound was assayed on A549 (assay: Induction of apoptosis in human A549 cells assessed as DNA fragmentation at 3 uM after 48 hrs by agarose gel electrophoretic analysis). Details: not given.
Assay type: functional, cell-based
How it was run: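 Cells were seeded at 1 × 10^6/well and grown 48 h, then treated 48 h. Cells were pelleted and lysed. Lysate was given SDS and RNase-A at 56 °C for 2 h, then proteinase K at 37 °C for 2 h. DNA was precipitated with ammonium acetate and cold ethanol, washed with 80% ethanol and dissolved in TE. Laddering was read on 2% agarose gel in TE; 50 bp marker.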

How did the Activity turn out when `COc1cc([C@@H]2c3cc4c(cc3[C@@H](O[C@@H]3O[C@@H]5CO[C@@H](C)O[C@H]5[C@H](O)[C@H]3O)[C@H]3COC(=O)[C@H]23)OCO4)cc(OC)c1O` [ETOPOSIDE] was run?
The Activity was “Active”.

What follows are compounds tested on A549 (assay: Induction of cell cycle arrest in human A549 cells assessed as sub G1 phase cells at 3 uM by FACS analysis (reference value: 1.08%)). Details: not given.
Assay type: functional

Which Activity does the source give for `COc1cc([C@@H]2c3cc4c(cc3[C@@H](O[C@@H]3O[C@@H]5CO[C@@H](C)O[C@H]5[C@H](O)[C@H]3O)[C@H]3COC(=O)[C@H]23)OCO4)cc(OC)c1O` [ETOPOSIDE] here?
The Activity was 8.3%.

These compounds were tested on A549 (assay: Induction of apoptosis in human A549 cells assessed as increase in caspase3 activity at 3 uM after 48 hrs relative to control). Details: not given.
Assay type: functional
How it was run: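 A-549 cells were seeded at 2.5 × 10^6/well and treated 48 h alongside etoposide, then scraped and lysed on ice. Supernatant was mixed with 2X assay buffer and Ac-DEVD-AFC substrate for 1 h. Fluorescence (ex 400, em 505 nm) was read every 5 min, normalized to Bradford protein and expressed as fold over control. Two experiments, each in triplicate.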

`COc1cc([C@@H]2c3cc4c(cc3[C@@H](O[C@@H]3O[C@@H]5CO[C@@H](C)O[C@H]5[C@H](O)[C@H]3O)[C@H]3COC(=O)[C@H]23)OCO4)cc(OC)c1O` [ETOPOSIDE] was tested. Which “fold change (FC)” value did it give?
The value was 6.

The compounds below were run on A549 (assay: Induction of cell cycle arrest in human A549 cells assessed as G2/M phase cells at 1 uM by FACS analysis (reference value: 9.89%)). Details: not given.
Assay type: functional

For `COc1cc([C@@H]2c3cc4c(cc3[C@@H](O[C@@H]3O[C@@H]5CO[C@@H](C)O[C@H]5[C@H](O)[C@H]3O)[C@H]3COC(=O)[C@H]23)OCO4)cc(OC)c1O` [ETOPOSIDE], which Activity is on record?
Its Activity is 32.33%.

These compounds were tested on A549 (assay: Induction of cell cycle arrest in human A549 cells assessed as G1 phase cells at 3 uM by FACS analysis (reference value: 85.33%)). Details: not given.
Assay type: functional

For `COc1cc([C@@H]2c3cc4c(cc3[C@@H](O[C@@H]3O[C@@H]5CO[C@@H](C)O[C@H]5[C@H](O)[C@H]3O)[C@H]3COC(=O)[C@H]23)OCO4)cc(OC)c1O` [ETOPOSIDE], which Activity is on record?
The Activity was 31.49%.

The compounds below were run on A549 (assay: Cytotoxicity against human A549 cells […] by MTT assay). Details: not given.
Assay type: functional, cell-based

`COc1cc([C@@H]2c3cc4c(cc3[C@@H](O[C@@H]3O[C@@H]5CO[C@@H](C)O[C@H]5[C@H](O)[C@H]3O)[C@H]3COC(=O)[C@H]23)OCO4)cc(OC)c1O` [ETOPOSIDE] was tested. Which IC50 did it give?
Its IC50 is 2.8 µM.

For `COc1ccc(-c2cc(C(=O)N[C@@H]3c4cc5c(cc4[C@@H](c4cc(OC)c(OC)c(OC)c4)[C@H]4C(=O)OC[C@@H]43)OCO5)n[nH]2)cc1`, which IC50 is on record?
Its IC50 is 5.3 µM.

With `COc1cc(-c2cc(C(=O)N[C@@H]3c4cc5c(cc4[C@@H](c4cc(OC)c(OC)c(OC)c4)[C@H]4C(=O)OC[C@@H]43)OCO5)no2)cc(OC)c1OC` as the compound, how does the IC50 read?
Its IC50 is 19.8 µM.

What follows are compounds tested on A549 (assay: Induction of cell cycle arrest in human A549 cells assessed as S phase cells at 1 uM by FACS analysis (reference value: 3.69%)). Details: not given.
Assay type: functional

`COc1cc([C@@H]2c3cc4c(cc3[C@@H](O[C@@H]3O[C@@H]5CO[C@@H](C)O[C@H]5[C@H](O)[C@H]3O)[C@H]3COC(=O)[C@H]23)OCO4)cc(OC)c1O` [ETOPOSIDE] was tested. Which Activity did it give?
The Activity was 4.1%.

The compounds below were run on B16 (assay: Cytotoxicity against mouse B16 cells […] by MTT assay). Details: not given.
Assay type: functional, cell-based

For `COc1cc([C@@H]2c3cc4c(cc3[C@@H](O[C@@H]3O[C@@H]5CO[C@@H](C)O[C@H]5[C@H](O)[C@H]3O)[C@H]3COC(=O)[C@H]23)OCO4)cc(OC)c1O` [ETOPOSIDE], which IC50 is on record?
The IC50 was 1.39 µM.

`COc1ccc(-c2cc(C(=O)N[C@@H]3c4cc5c(cc4[C@@H](c4cc(OC)c(OC)c(OC)c4)[C@H]4C(=O)OC[C@@H]43)OCO5)n[nH]2)cc1` was tested. Which IC50 did it give?
The IC50 was 9.5 µM.

`COc1cc(-c2cc(C(=O)N[C@@H]3c4cc5c(cc4[C@@H](c4cc(OC)c(OC)c(OC)c4)[C@H]4C(=O)OC[C@@H]43)OCO5)no2)cc(OC)c1OC` was tested. Which IC50 did it give?
The IC50 was 23.4 µM.

The compounds below were run on HeLa (assay: Cytotoxicity against human HeLa cells […] by MTT assay). Details: not given.
Assay type: functional, cell-based

For `COc1cc([C@@H]2c3cc4c(cc3[C@@H](O[C@@H]3O[C@@H]5CO[C@@H](C)O[C@H]5[C@H](O)[C@H]3O)[C@H]3COC(=O)[C@H]23)OCO4)cc(OC)c1O` [ETOPOSIDE], which IC50 is on record?
Its IC50 is 1.52 µM.

Which IC50 does the source give for `COc1ccc(-c2cc(C(=O)N[C@@H]3c4cc5c(cc4[C@@H](c4cc(OC)c(OC)c(OC)c4)[C@H]4C(=O)OC[C@@H]43)OCO5)n[nH]2)cc1` here?
Its IC50 is 9.4 µM.

Which IC50 does the source give for `COc1cc(-c2cc(C(=O)N[C@@H]3c4cc5c(cc4[C@@H](c4cc(OC)c(OC)c(OC)c4)[C@H]4C(=O)OC[C@@H]43)OCO5)no2)cc(OC)c1OC` here?
Its IC50 is 18.4 µM.

The compounds below were run on A549 (assay: Induction of cell cycle arrest in human A549 cells assessed as S phase cells at 3 uM by FACS analysis (reference value: 3.69%)). Details: not given.
Assay type: functional

Which Activity does the source give for `COc1cc([C@@H]2c3cc4c(cc3[C@@H](O[C@@H]3O[C@@H]5CO[C@@H](C)O[C@H]5[C@H](O)[C@H]3O)[C@H]3COC(=O)[C@H]23)OCO4)cc(OC)c1O` [ETOPOSIDE] here?
The Activity was 2.42%.

Each compound was assayed on A549 (assay: Induction of cell cycle arrest in human A549 cells assessed as sub G1 phase cells at 1 uM by FACS analysis (reference value: 1.08%)). Details: not given.
Assay type: functional

For `COc1cc([C@@H]2c3cc4c(cc3[C@@H](O[C@@H]3O[C@@H]5CO[C@@H](C)O[C@H]5[C@H](O)[C@H]3O)[C@H]3COC(=O)[C@H]23)OCO4)cc(OC)c1O` [ETOPOSIDE], which Activity is on record?
Its Activity is 1.25%.

These compounds were tested on A549 (assay: Induction of apoptosis in human A549 cells assessed as cytoplasmic condensation at 3 uM after 24 hrs by Hoechst staining method). Details: not given.
Assay type: functional, cell-based
How it was run: as §1

Which Activity does the source give for `COc1cc([C@@H]2c3cc4c(cc3[C@@H](O[C@@H]3O[C@@H]5CO[C@@H](C)O[C@H]5[C@H](O)[C@H]3O)[C@H]3COC(=O)[C@H]23)OCO4)cc(OC)c1O` [ETOPOSIDE] here?
The Activity was “Active”.
